≈ marks a conversion by molar mass, not a printed value.
Experiments:
[1] = system: CHO-K1; assay: Cytotoxicity against CHOK1 cells assessed as reduction in cell viability; assay type: cell-based; conditions: Cricetulus griseus
[2] = system: Mycobacterium tuberculosis; assay: Antimycobacterial activity against Mycobacterium tuberculosis H37Rv; assay type: functional
Outline: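 Drug-sensitive M. tuberculosis H37Rv grown in a glycerol-containing medium; MIC99 is the minimum concentration that inhibits growth of 99% of the bacterial population.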

Compound: CC(=O)O[C@H]1C[C@@]2(C)[C@@H](C[C@@H](O)[C@H]3[C@@]4(C)CC[C@@H](O)[C@@H](C)[C@@H]4CC[C@@]32C)/C1=C(\CCC=C(C)C)C(=O)NS(C)(=O)=O
- IC50 [1]: > 169 µM
- MIC99 [2]: 80 µM (≈ 47.5 µg/mL)

Compound: CC(=O)O[C@H]1C[C@@]2(C)[C@@H](C[C@@H](O)[C@H]3[C@@]4(C)CC[C@@H](O)[C@@H](C)[C@@H]4CC[C@@]32C)/C1=C(\CCC=C(C)C)C(=O)NNC(=O)c1cccs1
- IC50 [1]: 78.8 µM
- MIC99 [2]: 40 µM (≈ 25.6 µg/mL)

Compound: CC(=O)O[C@H]1C[C@@]2(C)[C@@H](C[C@@H](O)[C@H]3[C@@]4(C)CC[C@@H](O)[C@@H](C)[C@@H]4CC[C@@]32C)/C1=C(\CCC=C(C)C)C(=O)NS(=O)(=O)c1ccccc1
- IC50 [1]: 96.1 µM
- MIC99 [2]: > 125 µM

Compound: CC(=O)O[C@H]1C[C@@]2(C)[C@@H](C[C@@H](O)[C@H]3[C@@]4(C)CC[C@@H](O)[C@@H](C)[C@@H]4CC[C@@]32C)/C1=C(\CCC=C(C)C)C(=O)Nc1nn[nH]n1
- IC50 [1]: > 171 µM
- MIC99 [2]: 40 µM (≈ 23.4 µg/mL)

Compound: CC(=O)O[C@H]1C[C@@]2(C)[C@@H](C[C@@H](O)[C@H]3[C@@]4(C)CC[C@@H](O)[C@@H](C)[C@@H]4CC[C@@]32C)/C1=C(\CCC=C(C)C)C(=O)NC#N
- IC50 [1]: > 185 µM
- MIC99 [2]: 40 µM (≈ 21.6 µg/mL)

Compound: CC(=O)O[C@H]1C[C@@]2(C)[C@@H](C[C@@H](O)[C@H]3[C@@]4(C)CC[C@@H](O)[C@@H](C)[C@@H]4CC[C@@]32C)/C1=C(\CCC=C(C)C)C(N)=O
- IC50 [1]: 113 µM
- MIC99 [2]: > 125 µM

Compound: CC(=O)O[C@H]1C[C@@]2(C)[C@@H](C[C@@H](O)[C@H]3[C@@]4(C)CC[C@@H](O)[C@@H](C)[C@@H]4CC[C@@]32C)/C1=C(\CCC=C(C)C)C(=O)NS(=O)(=O)c1ccc(F)c(F)c1
- IC50 [1]: 81.4 µM
- MIC99 [2]: 20 µM (≈ 13.8 µg/mL)

Compound: CC(=O)O[C@H]1C[C@@]2(C)[C@@H](C[C@@H](O)[C@H]3[C@@]4(C)CC[C@@H](O)[C@@H](C)[C@@H]4CC[C@@]32C)/C1=C(\CCC=C(C)C)C(=O)NN
- IC50 [1]: 112 µM
- MIC99 [2]: 40 µM (≈ 21.2 µg/mL)

Compound: CCCCCCCCCCCCCCNC(=O)/C(CCC=C(C)C)=C1\[C@@H](OC(C)=O)C[C@@]2(C)[C@H]1C[C@@H](O)[C@H]1[C@@]3(C)CC[C@@H](O)[C@@H](C)[C@@H]3CC[C@@]12C
- IC50 [1]: > 140 µM
- MIC99 [2]: > 125 µM

Compound: CCCCCCCCCCCCCCCCNC(=O)/C(CCC=C(C)C)=C1\[C@@H](OC(C)=O)C[C@@]2(C)[C@H]1C[C@@H](O)[C@H]1[C@@]3(C)CC[C@@H](O)[C@@H](C)[C@@H]3CC[C@@]12C
- IC50 [1]: > 135 µM
- MIC99 [2]: > 125 µM

Compound: CCCCCCCCCCCCNC(=O)/C(CCC=C(C)C)=C1\[C@@H](OC(C)=O)C[C@@]2(C)[C@H]1C[C@@H](O)[C@H]1[C@@]3(C)CC[C@@H](O)[C@@H](C)[C@@H]3CC[C@@]12C
- IC50 [1]: > 146 µM
- MIC99 [2]: > 125 µM

Compound: CCCCCCCCCC(=O)O[C@@H]1CC[C@@]2(C)[C@@H](CC[C@@]3(C)[C@H]2[C@H](O)C[C@H]2/C(=C(\CCC=C(C)C)C(=O)O)[C@@H](OC(C)=O)C[C@@]23C)[C@@H]1C
- MIC99 [2]: > 125 µM

Compound: CC(=O)O[C@H]1C[C@@]2(C)[C@@H](C[C@@H](O)[C@H]3[C@@]4(C)CC[C@@H](OC(=O)c5ccc([N+](=O)[O-])cc5)[C@@H](C)[C@@H]4CC[C@@]32C)/C1=C(\CCC=C(C)C)C(=O)O
- MIC99 [2]: > 125 µM

Compound: CC(=O)O[C@H]1C[C@@]2(C)[C@@H](C[C@@H](O)[C@H]3[C@@]4(C)CC[C@@H](O)[C@@H](C)[C@@H]4CC[C@@]32C)/C1=C(\CCC=C(C)C)C(=O)N/N=C/c1ccncc1
- MIC99 [2]: 20 µM (≈ 12.4 µg/mL)

Compound: CC(=O)O[C@H]1C[C@@]2(C)[C@@H](C[C@@H](O)[C@H]3[C@@]4(C)CC[C@@H](OC(=O)c5ccc(C(F)(F)F)cc5)[C@@H](C)[C@@H]4CC[C@@]32C)/C1=C(\CCC=C(C)C)C(=O)O
- MIC99 [2]: > 125 µM

Compound: CC(=O)O[C@H]1C[C@@]2(C)[C@@H](C[C@@H](O)[C@H]3[C@@]4(C)CC[C@@H](O)[C@@H](C)[C@@H]4CC[C@@]32C)/C1=C(\CCC=C(C)C)C(=O)NCCN1CCOCC1
- MIC99 [2]: > 125 µM

Compound: CCC(=O)O[C@@H]1CC[C@@]2(C)[C@@H](CC[C@@]3(C)[C@H]2[C@H](O)C[C@H]2/C(=C(\CCC=C(C)C)C(=O)NN)[C@@H](OC(C)=O)C[C@@]23C)[C@@H]1C
- MIC99 [2]: 15.6 µM (≈ 9.15 µg/mL)

Compound: CC(=O)O[C@H]1C[C@@]2(C)[C@@H](C[C@@H](O)[C@H]3[C@@]4(C)CCC(=O)[C@@H](C)[C@@H]4CC[C@@]32C)/C1=C(\CCC=C(C)C)C(=O)NNS(C)(=O)=O
- MIC99 [2]: 62.5 µM (≈ 37.9 µg/mL)

Compound: CCCCC(=O)O[C@@H]1CC[C@@]2(C)[C@@H](CC[C@@]3(C)[C@H]2[C@H](O)C[C@H]2/C(=C(\CCC=C(C)C)C(=O)NN)[C@@H](OC(C)=O)C[C@@]23C)[C@@H]1C
- MIC99 [2]: 62.5 µM (≈ 38.4 µg/mL)

Compound: CCCCC(=O)O[C@@H]1CC[C@@]2(C)[C@@H](CC[C@@]3(C)[C@H]2[C@H](O)C[C@H]2/C(=C(\CCC=C(C)C)C(=O)NNS(C)(=O)=O)[C@@H](OC(C)=O)C[C@@]23C)[C@@H]1C
- MIC99 [2]: 62.5 µM (≈ 43.3 µg/mL)

Compound: CC(=O)O[C@H]1C[C@@]2(C)[C@@H](C[C@@H](O)[C@H]3[C@@]4(C)CC[C@@H](OC(=O)c5ccncc5)[C@@H](C)[C@@H]4CC[C@@]32C)/C1=C(\CCC=C(C)C)C(=O)O
- MIC99 [2]: 31.3 µM (≈ 19.5 µg/mL)

Compound: CC(=O)O[C@H]1C[C@@]2(C)[C@@H](C[C@@H](O)[C@H]3[C@@]4(C)CC[C@@H](OC(=O)c5ccc(F)cc5)[C@@H](C)[C@@H]4CC[C@@]32C)/C1=C(\CCC=C(C)C)C(=O)O
- MIC99 [2]: > 125 µM

Compound: CO/N=C1\CC[C@@]2(C)[C@@H](CC[C@@]3(C)[C@H]2[C@H](O)C[C@H]2/C(=C(\CCC=C(C)C)C(=O)O)[C@@H](OC(C)=O)C[C@@]23C)[C@@H]1C
- MIC99 [2]: 20 µM (≈ 10.9 µg/mL)

Compound: CC(=O)O[C@H]1C[C@@]2(C)[C@@H](C[C@@H](O)[C@H]3[C@@]4(C)CC[C@@H](O)[C@@H](C)[C@@H]4CC[C@@]32C)/C1=C(\CCC=O)C(=O)O
- MIC99 [2]: 40 µM (≈ 19.6 µg/mL)

Compound: CC(=O)O[C@H]1C[C@@]2(C)[C@@H](CC(=O)[C@H]3[C@@]4(C)CCC(=O)[C@@H](C)[C@@H]4CC[C@@]32C)/C1=C(\CCC=C(C)C)C(=O)O
- MIC99 [2]: 11.9 µM (≈ 6.1 µg/mL)

Compound: CC(=O)O[C@H]1C[C@@]2(C)[C@@H](C[C@@H](O)[C@H]3[C@@]4(C)CC[C@@H](OC(=O)c5ccc(C)cc5)[C@@H](C)[C@@H]4CC[C@@]32C)/C1=C(\CCC=C(C)C)C(=O)O
- MIC99 [2]: 31.3 µM (≈ 19.9 µg/mL)

Compound: CC(=O)O[C@H]1C[C@@]2(C)[C@@H](C[C@@H](O)[C@H]3[C@@]4(C)CC[C@@H](O)[C@@H](C)[C@@H]4CC[C@@]32C)/C1=C(\CCC=C(C)C)C(=O)N1CC(O)C1
- MIC99 [2]: 40 µM (≈ 22.9 µg/mL)

Compound: CC(=O)O[C@H]1C[C@@]2(C)[C@@H](C[C@@H](O)[C@H]3[C@@]4(C)CC[C@@H](O)[C@@H](C)[C@@H]4CC[C@@]32C)/C1=C(\CCC=C(C)C)C(=O)N1CCC(O)CC1
- MIC99 [2]: 40 µM (≈ 24 µg/mL)

Compound: CC(=O)O[C@H]1C[C@@]2(C)[C@@H](C[C@@H](O)[C@H]3[C@@]4(C)CC[C@@H](O)[C@@H](C)[C@@H]4CC[C@@]32C)C1=O
- MIC99 [2]: > 125 µM

Compound: CC(=O)O[C@H]1C[C@@]2(C)[C@@H](C[C@@H](O)[C@H]3[C@@]4(C)CC[C@@H](O)[C@@H](C)[C@@H]4CC[C@@]32C)/C1=C(\CCC=C(C)C)C(=O)N/N=C/c1cccnc1
- MIC99 [2]: 20 µM (≈ 12.4 µg/mL)

Compound: CC(=O)O[C@H]1C[C@@]2(C)[C@@H](C[C@@H](OC(C)=O)[C@H]3[C@@]4(C)CC[C@@H](OC(C)=O)[C@@H](C)[C@@H]4CC[C@@]32C)/C1=C(\CCC=C(C)C)C(=O)O
- MIC99 [2]: 52.5 µM (≈ 31.5 µg/mL)

Compound: CC(=O)O[C@H]1C[C@@]2(C)[C@@H](C[C@@H](O)[C@H]3[C@@]4(C)CC[C@@H](O)[C@@H](C)[C@@H]4CC[C@@]32C)/C1=C(\CCC=C(C)C)C(=O)NCCO
- MIC99 [2]: > 125 µM

Compound: CC(=O)O[C@H]1C[C@@]2(C)[C@@H](C[C@@H](O)[C@H]3[C@@]4(C)CC[C@@H](O)[C@@H](C)[C@@H]4CC[C@@]32C)/C1=C(\CCC=C(C)C)C(=O)NS(=O)(=O)c1ccc(C#N)cc1
- MIC99 [2]: 125 µM (≈ 85.1 µg/mL)

Compound: CC(=O)O[C@H]1C[C@@]2(C)[C@@H](C[C@@H](O)[C@H]3[C@@]4(C)CC[C@@H](OC(=O)c5ccc(S(C)(=O)=O)cc5)[C@@H](C)[C@@H]4CC[C@@]32C)/C1=C(\CCC=C(C)C)C(=O)O
- MIC99 [2]: 31.3 µM (≈ 21.9 µg/mL)

Compound: CC(=O)O[C@H]1C[C@@]2(C)[C@@H](C[C@@H](O)[C@H]3[C@@]4(C)CC[C@@H](OC(=O)c5ccc(Br)cc5)[C@@H](C)[C@@H]4CC[C@@]32C)/C1=C(\CCC=C(C)C)C(=O)O
- MIC99 [2]: > 125 µM

Compound: CC(=O)O[C@H]1C[C@@]2(C)[C@@H](C[C@@H](O)[C@H]3[C@@]4(C)CC/C(=N\OCc5ccccc5)[C@@H](C)[C@@H]4CC[C@@]32C)/C1=C(\CCC=C(C)C)C(=O)O
- MIC99 [2]: 40 µM (≈ 24.8 µg/mL)

Compound: COc1ccc(S(=O)(=O)NC(=O)/C(CCC=C(C)C)=C2\[C@@H](OC(C)=O)C[C@@]3(C)[C@H]2C[C@@H](O)[C@H]2[C@@]4(C)CC[C@@H](O)[C@@H](C)[C@@H]4CC[C@@]23C)cc1
- MIC99 [2]: 31.3 µM (≈ 21.5 µg/mL)

Compound: CCC(=O)O[C@@H]1CC[C@@]2(C)[C@@H](CC[C@@]3(C)[C@H]2[C@H](O)C[C@H]2/C(=C(\CCC=C(C)C)C(=O)NNS(C)(=O)=O)[C@@H](OC(C)=O)C[C@@]23C)[C@@H]1C
- MIC99 [2]: 7.81 µM (≈ 5.19 µg/mL)

Compound: CC[C@H]1CN2CCc3cc(OC)c(OC)cc3[C@@H]2C[C@@H]1C[C@H]1NCCc2cc(OC)c(OC)cc21 [EMETINE]
- IC50 [1]: 0.4 µM

Compound: CO[C@H]1/C=C/O[C@@]2(C)Oc3c(C)c(O)c4c(O)c(c(/C=N/N5CCN(C)CC5)c(O)c4c3C2=O)NC(=O)/C(C)=C\C=C\[C@H](C)[C@H](O)[C@@H](C)[C@@H](O)[C@@H](C)[C@H](OC(C)=O)[C@@H]1C [RIFAMPIN]
- MIC99 [2]: 0.005 µM (≈ 0.00411 µg/mL)

Reference: ChEMBL document CHEMBL4725234, “Structure-activity relationship analyses of fusidic acid derivatives highlight crucial role of the C-21 carboxylic acid moiety to its anti-mycobacterial activity” (Bioorg Med Chem, 2020)
